Experimental data taken from ChEMBL document CHEMBL4014308, “Amphiphilic Tobramycin-Lysine Conjugates Sensitize Multidrug Resistant Gram-Negative Bacteria to Rifampicin and Minocycline” (J Med Chem, 2017).
The source made the active and inactive calls. The calls are words filed in the database; no cut-off is given here.

Tests used:
Pseudomonas aeruginosa [1] = experiment: Potentiation of minocycline-induced antibacterial activity against multidrug/extremely drug-resistant/colistin-resistant Pseudomonas aeruginosa isolate 101243 at 4 ug/ml after 18 hrs by checkerboard assay; type: functional
How it was run: (§1)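 Checkerboard in Mueller-Hinton broth: antibiotic serially diluted along one axis and adjuvant along the other (10 × 7 matrix). Inoculum from a 0.5 McFarland saline suspension diluted 1:50 in MHB; 18 h at 37 °C, then plate read. MIC is the lowest concentration with no growth. FIC of each agent is its concentration in a no-growth well divided by its MIC alone; FIC index is the sum of both. FIC index ≤0.5 counts as synergy.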

Pseudomonas aeruginosa [2] = experiment: Potentiation of rifampicin-induced antibacterial activity against multidrug/extremely drug-resistant/colistin-susceptible Pseudomonas aeruginosa isolate P262-101856 infected in Galleria mellonella assessed as mortality at 12.5 to 37.5 mg/kg after 24 hrs relative to control; type: functional
How it was run: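 Galleria mellonella larvae (~250 mg, used within 7 days), 15 per group, injected with 10 µL XDR P262 at 1.0×10^3 CFU/mL in PBS. PBS vehicle control. Survival scored over 24 h at 37 °C.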

Pseudomonas aeruginosa [3] = experiment: Antibacterial activity against multidrug/extremely drug-resistant/colistin-susceptible Pseudomonas aeruginosa isolate P262-101856 after 18 hrs by microtiter dilution assay; type: functional; conditions: isolate P262-101856, 18 h
How it was run: (§2)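 Broth microdilution following CLSI guidelines. An overnight culture was adjusted to 0.5 McFarland in saline, then diluted 1:50 in Mueller-Hinton broth. This inoculum was added in equal volume to 2-fold serial dilutions of agent in MHB and incubated 18 h at 37 °C. MIC was the lowest concentration with no visible growth.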

Pseudomonas aeruginosa [4] = experiment: Potentiation of rifampicin-induced antibacterial activity against Pseudomonas aeruginosa PAO200 harboring MexAB-oprM deletion mutant after 18 hrs by checkerboard assay; type: functional; how it was run: as §1
Streptococcus pneumoniae = experiment: Antibacterial activity against Streptococcus pneumoniae ATCC 49619 after 18 hrs by microtiter dilution assay; type: functional; conditions: ATCC 49619, 18 h
How it was run: (§3)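 Broth microdilution per CLSI. Overnight culture adjusted to 0.5 McFarland in saline, diluted 1:50 in Mueller-Hinton broth, and added to an equal volume of 2-fold serial compound dilutions in MHB. Incubated 18 h at 37 °C. MIC taken as the lowest concentration with no visible growth.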

[5] = Cytotoxicity against human DU145 cells assessed as cell viability at 20 uM after 48 hrs by MTS assay relative to control; type: cell-based, DU-145; conditions: read-out: Activity
How it was run: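 DU145 and JIMT-1 grown in DMEM with 10% FBS and penicillin/streptomycin at 37 °C, 5% CO2. 7500–9000 cells/well were seeded for 24 h, then treated at 2.5–30 µM (final) for 48 h. MTS reagent (20% v/v) added for 4 h and OD read at 490 nm after blank subtraction; viability expressed relative to vehicle control.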

Enterococcus faecium = experiment: Antibacterial activity against Enterococcus faecium ATCC 27270 after 18 hrs by microtiter dilution assay; type: functional; conditions: ATCC 27270, 18 h; how it was run: as §3
Pseudomonas aeruginosa [6] = experiment: Synergistic antibacterial activity against Pseudomonas aeruginosa PAO1 after 18 hrs in presence of minocycline by checkerboard assay; type: functional; conditions: PAO1, 18 h
How it was run: (§4)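 Checkerboard in MHB: antibiotic diluted along one axis and adjuvant along the other (10 × 7 matrix). Inoculum was a 1:50 dilution in MHB of a 0.5 McFarland saline suspension; incubated 18 h at 37 °C. Each FIC = concentration in the no-growth well divided by the MIC alone; FIC index = sum of both FICs. ≤0.5 synergy, 0.5–4 no interaction, ≥4 antagonism.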

Pseudomonas aeruginosa [7] = experiment: Potentiation of rifampicin-induced antibacterial activity against multidrug/extremely drug-resistant/colistin-susceptible Pseudomonas aeruginosa isolate 101885 assessed as fold reduction in rifampicin MIC at 4 ug/ml after 18 hrs by checkerboard assay relative to control; type: functional
How it was run: (§5)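 Checkerboard in Mueller-Hinton broth, 10 × 7 matrix, with the adjuvant held at 4 µg/mL. Inoculum from a 0.5 McFarland suspension diluted 1:50; 18 h at 37 °C. Antibiotic MIC (lowest concentration with no growth) with adjuvant is compared with the antibiotic MIC alone, giving a fold reduction.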

Pseudomonas aeruginosa [8] = experiment: Potentiation of rifampicin-induced antibacterial activity against multidrug/extremely drug-resistant/colistin-susceptible Pseudomonas aeruginosa isolate 100036 assessed as fold reduction in rifampicin MIC at 4 ug/ml after 18 hrs by checkerboard assay relative to control; type: functional; how it was run: as §5
Pseudomonas aeruginosa [9] = experiment: Bactericidal activity against Pseudomonas aeruginosa PAO1 at 0.125 times antibacterial MIC after 6 hrs; type: functional
Pseudomonas aeruginosa [10] = experiment: Bactericidal activity against Pseudomonas aeruginosa PAO1 at antibacterial MIC after 2 hrs; type: functional
How it was run: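 Time-kill with P. aeruginosa PAO1. A 0.5 McFarland suspension was diluted 1:50 in LB broth and exposed to agent in PBS (pH 7.2) at 1/2×, 1×, 2× or 4× MIC at 37 °C for 6 h. Samples at 0, 10, 30, 60, 90, 120, 240 and 360 min were serially diluted in PBS, plated on LB agar, and colonies counted after 20 h at 37 °C.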

Escherichia coli [11] = experiment: Antibacterial activity against gentamicin/tobramycin/ciprofloxacin-resistant Escherichia coli isolate CANWARD-2011 97615 harboring AAC3-2A after 18 hrs by microtiter dilution assay; type: functional; conditions: isolate CANWARD-2011 97615, 18 h; how it was run: as §2
Escherichia coli [12] = experiment: Antibacterial activity against gentamicin-resistant Escherichia coli isolate CAN-ICU 61714 after 18 hrs by microtiter dilution assay; type: functional; conditions: isolate CAN-ICU 61714, 18 h; how it was run: as §2
Pseudomonas aeruginosa [13] = experiment: Potentiation of rifampicin-induced antibacterial activity against multidrug/extremely drug-resistant/colistin-susceptible Pseudomonas aeruginosa isolate P264-104354 assessed as fold reduction in rifampicin MIC at 4 ug/ml after 18 hrs by checkerboard assay relative to control; type: functional
How it was run: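 Checkerboard broth microdilution in MHB: antibiotic serially diluted along one axis, adjuvant along the other (10 × 7 matrix). Inoculum from 0.5 McFarland saline suspension diluted 1:50 in MHB; 18 h at 37 °C. MIC taken as lowest concentration with no growth. FIC per agent = combination MIC/MIC alone; FIC index = sum (≤0.5 synergy).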

Pseudomonas aeruginosa [14] = experiment: Synergistic antibacterial activity against Pseudomonas aeruginosa PAO1 after 18 hrs in presence of ceftazidime by checkerboard assay; type: functional; conditions: PAO1, 18 h; how it was run: as §4
Acinetobacter baumannii = experiment: Synergistic antibacterial activity against multidrug-resistant Acinetobacter baumannii AB030 after 18 hrs in presence of rifampicin by checkerboard assay; type: functional; conditions: AB030, 18 h
How it was run: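 Checkerboard in MHB with a 10 × 7 matrix: antibiotic serially diluted along one axis, adjuvant along the other. Inoculum was a 1:50 dilution of a 0.5 McFarland suspension, incubated 18 h at 37 °C and read on a plate reader. Each FIC is the concentration in a no-growth well divided by the MIC alone; FIC index is their sum, with ≤0.5 taken as synergy.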

[15] = Ratio of cytotoxic concentration against human DU145 cells to synergistic concentration for Pseudomonas aeruginosa PAO1 in presence of rifampicin
Pseudomonas aeruginosa [16] = experiment: Synergistic antibacterial activity against Pseudomonas aeruginosa PAO1 after 18 hrs in presence of trimethoprim by checkerboard assay; type: functional; conditions: PAO1, 18 h; how it was run: as §4
Pseudomonas aeruginosa [17] = experiment: Potentiation of minocycline-induced antibacterial activity against multidrug/extremely drug-resistant/colistin-resistant Pseudomonas aeruginosa isolate 91433 at 4 ug/ml after 18 hrs by checkerboard assay; type: functional; how it was run: as §1

With `Cl.Cl.Cl.Cl.Cl.Cl.Cl.NCCCC[C@H](N)C(=O)N(CCCCCCCCCCCCO[C@@H]1[C@@H](O[C@H]2O[C@H](CO)[C@@H](O)[C@H](N)[C@H]2O)[C@H](N)C[C@H](N)[C@H]1O[C@H]1O[C@H](CN)[C@@H](O)C[C@H]1N)Cc1c2ccccc2c(Cl)c2ccccc12` the “fractional inhibitory concentration index (FICI)” value (Pseudomonas aeruginosa [1]) was 0.281, the mortality (Pseudomonas aeruginosa [2]) was 100% and the MIC (Pseudomonas aeruginosa [3]) was 32 µg/mL. The “fractional inhibitory concentration index (FICI)” value (Pseudomonas aeruginosa [4]) was 0.129, the MIC (Streptococcus pneumoniae) was 32 µg/mL and the viability at 48 h, 20 µM [5] was > 50%. For the same compound, the MIC (Enterococcus faecium) was 8 µg/mL, the MIC (Pseudomonas aeruginosa [6]) was 1 µg/mL and the “fold change (FC)” value (Pseudomonas aeruginosa [7]) was 128. For the same compound, the “fold change (FC)” value (Pseudomonas aeruginosa [8]) was 128, the Activity (Pseudomonas aeruginosa [9]) was “inactive” and the Activity (Pseudomonas aeruginosa [10]) was “Active”. For the same compound, the MIC (Escherichia coli [11]) was 32 µg/mL, the MIC (Escherichia coli [12]) was 32 µg/mL and the “fold change (FC)” value (Pseudomonas aeruginosa [13]) was 64. The MIC (Pseudomonas aeruginosa [14]) was 2 µg/mL, the MIC (Acinetobacter baumannii) was 8 µg/mL and the Ratio [15] was 6. The MIC (Pseudomonas aeruginosa [16]) was 2 µg/mL and the “fractional inhibitory concentration index (FICI)” value (Pseudomonas aeruginosa [17]) was 0.266.
